Bioassay records from PubChem.
Sampled rows, rich in hits. Any-hit rate of the full collection: about 2.3%.
LMPTP inh: blocks human LMPTP phosphatase; inhibition, % at 20 µM; recombinant LMPTP-A, OMFP fluorogenic substrate, fluorescence intensity; P24666; 360,000 compounds, 0.22% hits;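 active means compounds that cut the enzyme signal by at least half of the control window in the single-dose screen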;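 further: plate controls were DMSO wells with enzyme plus substrate for no effect and substrate without enzyme for full effect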
Target sequence (P24666 whole entry, looked up): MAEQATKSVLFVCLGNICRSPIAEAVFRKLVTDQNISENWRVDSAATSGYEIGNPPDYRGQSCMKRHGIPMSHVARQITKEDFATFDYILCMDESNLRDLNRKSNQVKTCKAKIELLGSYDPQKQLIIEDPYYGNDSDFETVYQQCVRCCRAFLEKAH
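test system = LMPTP-A | amount = 0.625 nM LMPTP-A final | reagent = fluorogenic phosphatase substrate OMFP at 400 µM final | incubation = 50 min at room temperature | benchmarks = no-enzyme low control, uninhibited high control | medium = Bis-Tris pH 6.0, DTT, detergent | signal = fluorescence intensity of OMFP turnover product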
SUMO1 PPI mod: alters human SUMO1 binding to SIM partners; P63165; SUMO1 binding to a labelled peptide, TR-FRET, 1 h; inhibition, % at 20 µM; 360,000 compounds, 0.33% hits; AID 602429; in the data active means inhibition above about 37%
Target sequence (P63165 whole entry, looked up): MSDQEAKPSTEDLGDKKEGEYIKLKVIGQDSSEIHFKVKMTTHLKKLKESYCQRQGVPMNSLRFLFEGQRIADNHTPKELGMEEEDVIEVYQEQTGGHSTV
STEP inh: inhibitors of human striatal-enriched phosphatase STEP; recombinant STEP, OMFP fluorogenic substrate, fluorescence; P54829; 360,000 compounds, 0.25% hits; AID 588621; inhibition, % at 20 µM;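 active means inhibition at 20 µM, scaled per plate between control wells, above about 37%, limit read from the data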;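 further: 0% = DMSO with enzyme and substrate and 100% = substrate only without enzyme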
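Test system: STEP tyrosine phosphatase / Reagent: OMFP at 25 µM / Doses: 20 µM, 1% DMSO / Read-out: percent inhibition scaled to no-enzyme and uninhibited-enzyme controls, plate-pattern corrected / Detection: FITC-channel fluorescence of OMFP product / Medium: Bis-Tris buffer pH 6.0, 2.5 mM DTT, 0.005% Tween 20 / Schedule: 20 min at room temperature, dark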
DNMT1 inh: blocks human DNA methyltransferase DNMT1; DNMT1 molecular beacon, Hinp1I cleavage, fluorescence; inhibition (reported as % activation of signal), % at 10 µM; 360,000 compounds, 0.83% hits; in the data active means inhibition above about 50%
Scp-1 inhibitor: Scp-1 (human) phosphatase inhibition; 340,000 compounds, 0.88% hits; Recombinant Scp1, phosphopeptide, malachite green phosphate absorbance; inhibition, % at 20 µM; AID 493091;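 active means inhibition above about 50% at 20 µM, limit read from the data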;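 further: plate controls were DMSO wells with enzyme for no effect and wells lacking enzyme for full effect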
Target sequence (Q9GZU7 76-261 limits assumed): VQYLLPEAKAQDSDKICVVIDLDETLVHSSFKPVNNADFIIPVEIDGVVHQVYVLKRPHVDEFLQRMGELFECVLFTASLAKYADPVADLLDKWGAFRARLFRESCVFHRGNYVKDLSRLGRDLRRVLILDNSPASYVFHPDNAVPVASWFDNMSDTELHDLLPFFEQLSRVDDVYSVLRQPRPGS
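Assay system: SCP-1 catalytic fragment, aa 76-261 | Buffer or medium: Tris acetate buffer pH 5.5 with MgCl2 and Tween-20 | Compound: One concentration, 20 µM, with 1.0% DMSO | Also added: Phospho 17-mer peptide substrate | Signal: Absorbance at 630 nm | Incubation: 45 min enzyme reaction at room temperature | Measure: % inhibition of SCP-1 phosphate liberation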
Rpn11 block: inhibitors of human proteasome Rpn11; O00487; human 26S proteasome, Ub4-pepOG fluorescence polarization; 20S core pre-blocked with epoxomicin; inhibition, % at 20 µM; 360,000 compounds, 0.59% hits; AID 588493;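 active means inhibition at 20 µM, scaled to each plate's controls, above about 33%, limit read from the data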
DNMT1 confirm: DNMT1 inhibition confirmation, single concentration; shares compounds with DNMT1 inh; DNMT1 molecular beacon HinP1I cleavage, fluorescence; inhibition, % at 10 µM; 2,300 compounds, 8% hits;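 active means average inhibition of at least 30% in the single-concentration confirmation test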
DNMT1 interf: beacon fluorescence artifact counter-screen. shares compounds with DNMT1 inh. DNMT1 molecular beacon spectral interference counterscreen, fluorescence 485/520. activation (fluorescence interference), % at 10 µM. 2,300 compounds, 1% hits. AID 602387;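 active means activation of at least 30% at 10 µM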;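 further: DNMT1 catalytic domain with a HinP1I cleavage step and a FAM/dabcyl DNA beacon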
* marks the source's active call; other numbers are inactive results; . = no result given.

SMILES | LMPTP inh | SUMO1 PPI mod | STEP inh | DNMT1 inh | Scp-1 inhibitor | Rpn11 block | DNMT1 confirm | DNMT1 interf
CC(C)NC(=S)NN(c1ccccc1)c1ccccc1 | 0 | 4 | 1 | 108* | 8 | -8 | 1 | -1
O=C(CCCCCn1c(=S)[nH]c2cc3c(cc2c1=O)OCO3)N1CCN(c2ccccc2)CC1 | 2 | 1 | 4 | 66* | -6 | -6 | -2 | -6
Clc1nc2ccccc2cc1/C=N/Nc1nc2ccccc2[nH]1 | 5 | -9 | 6 | 55* | -10 | 2 | 2 | -7
COc1cc(/C=C/C(=O)N(Cc2ccccc2)c2ccccn2)cc(OC)c1OC | 0 | 1 | -3 | 53* | -5 | 4 | -1 | 9
Cc1n[nH]c(C)c1S(=O)(=O)N1CCC(C(=O)Nc2cccc(F)c2)CC1 | -3 | 0 | -2 | 0 | 1 | -9 | . | .
COc1ccc(C2CC(c3ccccc3C(F)(F)F)=NN2c2ccc(S(N)(=O)=O)cc2)cc1 (stereo unspecified) | 2 | 7 | -4 | 65* | 4 | 16 | 15 | 12
O=C(O)CCc1ccc(-c2ccc(Br)cc2)n1Cc1ccco1 | 2 | 7 | 2 | 73* | 2 | 24 | 10 | 2
COc1ccc(C(=O)NC(=S)Nc2nnn(C)n2)cc1 | 0 | 1 | -3 | 86* | -14 | -3 | 4 | 7
Cc1cc(Cl)ccc1OCC(=O)Nc1cccc(S(=O)(=O)NC2=NCCCCC2)c1 | 1 | 7 | -2 | 95* | 2 | -3 | 3 | 2
Cc1ccc(C(=O)NC2(O)C(=O)c3ccccc3C2=O)cc1C | 1 | -4 | 3 | 24 | 4 | 7 | . | .
NS(=O)(=O)c1ccc(CNC(=O)c2cc(-c3cccnc3)nc3ccc(Br)cc23)cc1 | 1 | -23 | 0 | -1 | 7 | -10 | . | .
O=C(Nc1nc2ccc(F)cc2s1)c1cccc(S(=O)(=O)N2CCc3ccccc32)c1 | 3 | 1 | -1 | -8 | -12 | 6 | . | .
COCCNC(=O)C1CCCN(S(=O)(=O)c2cccc3nsnc23)C1 (stereo unspecified) | -1 | -28 | 0 | -1 | -1 | -3 | . | .
CC(C)CC(=O)N1CCN(c2ccc(NC(=O)c3ccco3)cc2)CC1 | -1 | -4 | 2 | -1 | 6 | 1 | . | .
CCC(C)c1ccccc1N1CC(C(=O)Nc2ccc(C)c(S(=O)(=O)N3CCOCC3)c2)CC1=O (stereo unspecified) | 0 | -5 | -2 | -4 | -11 | 3 | . | .
O=C1c2ccccc2C(=O)N1CCc1c(-c2[nH]c3ccccc3c2CCN2C(=O)c3ccccc3C2=O)[nH]c2ccccc12 | -2 | 3 | 3 | 56* | -4 | 3 | 3 | 1
COC(=O)c1cc(C)ccc1OCc1ccc([N+](=O)[O-])cc1 | 9 | 2 | 4 | 5 | 3 | 0 | . | .
Cc1cc(C(=O)C(C)Cl)c(C)n1Cc1ccco1 (stereo unspecified) | 2 | 2 | 0 | 65* | 0 | -12 | 1 | -1
O=C(CCN1C(=O)/C(=C/c2cccc(Br)c2)SC1=S)NNC(=O)c1cccnc1 | 11 | -13 | -1 | 71* | 1 | 0 | 3 | -1
Cc1c(NC2=NC3(CCCCC3)Cc3ccccc32)c(=O)n(C)n1-c1ccccc1 | 7 | 9 | 1 | 83* | 0 | 6 | -1 | -2
CC1Nc2ncnc(N3CCc4ccccc4C3)c2N(Cc2ccc(Br)cc2)C1=O (stereo unspecified) | 1 | 3 | 0 | 17 | 14 | 29 | . | .
COC(=O)CN(C#N)c1nc(NCc2ccccc2)nc(OC)n1 | -3 | 4 | -1 | 4 | -12 | -4 | . | .
Cc1ccc(S(=O)(=O)N2CCN(c3ccccc3)CC2)c(C)c1 | 3 | 4 | 1 | 1 | 4 | -1 | . | .
